The structures appear in SMILES notation. The source made the active and inactive calls. The calls are words filed in the database; no cut-off is given here.

Data set [1] has as its system PC-12. Briefly: Inhibition of H202-induced apoptosis in rat PC-12 cells assessed as necrotic cells at 25 uM after 24 hrs by Annexin-V-FITC/PI-staining based flow cytometric analysis (reference value: 0.33%). It counts as functional. Also on record: scale not given: the % may be the effect or the level left. The method in brief:
(§1)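 PC12 cells seeded 2 × 10⁵/well for 24 h, pretreated 24 h with 12.5, 25, 50 or 100 µM compound, then given fresh medium containing 650 µM H2O2. Harvested cells washed in binding buffer, stained 5 min with Annexin V-FITC/PI, analysed by flow cytometry.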
On the technique in general: Flow cytometry measures light scatter and fluorescence of single cells or particles in a stream.

Data set [2] relates to Mus musculus. Put plainly: Neuroprotective activity against lesioned C57BL/6 mouse model of Parkinson's disease assessed as upregulation of Nrf2 in SNpc and striatum area at 100 mg/kg , po administered for 2 week before MPTP stimulation by Immuno histochemistry assays. Type of data set: functional, organism-based. Particulars: Brain, time 2.0 weeks. A digest of the protocol: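 Prophylactic regimen in male C57BL/6 mice (n = 6): oral compound 100 mg/kg in saline 2 weeks, then MPTP-HCl 25 mg/kg i.p. in week 3. Nrf2 immunohistochemistry in striatum and SNpc, quantified as Nrf2-immunopositive density relative to total area; mean ± SD.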

The subject of data set [3] is Mus musculus. Put plainly: Neuroprotective activity in lesioned C57BL/6 mouse model of Parkinson's disease assessed as assessed as reduction in climbing down time at 100 mg/kg, po administered for 2 week after MPTP stimulation by pole test. Type of data set: functional. Particulars: C57BL/6, po, 336 h, read-out: INH, time 2 weeks. The method in brief: (§2)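 Male 10-week-old C57BL/6 mice (20–23 g), n = 6/group. Prophylactic: oral compound (50 or 100 mg/kg in saline) 2 weeks, then MPTP-HCl 25 mg/kg i.p. in week 3. Therapeutic: MPTP-HCl 25 mg/kg i.p. 1 week, then oral 100 mg/kg 2 weeks. Saline vehicle. Pole/rotarod training last 3 days; TH immunohistochemistry on SNpc and striatum.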

Data set [4] has as its system PC-12. Put plainly: Inhibition of H202-induced apoptosis in rat PC-12 cells assessed as late apoptotic cells at 100 uM after 24 hrs by Annexin-V-FITC/PI-staining based flow cytometric analysis (reference value: 32.5%). It counts as functional. Details: scale not given: the % may be the effect or the level left. A digest of the protocol: as §1
The test system of data set [5] is Mus musculus. Put plainly: Neuroprotective activity in lesioned C57BL/6 mouse model of Parkinson's disease assessed as assessed as reduction in climbing down time at 50 mg/kg, po administered for 2 week before MPTP stimulation by pole test. It counts as functional. Particulars: C57BL/6, po, 336 h, time 2 weeks. A digest of the protocol: as §2
Data set [6] concerns PC-12. Put plainly: Inhibition of H202-induced apoptosis in rat PC-12 cells assessed as viable cells at 50 uM after 24 hrs by Annexin-V-FITC/PI-staining based flow cytometric analysis (reference value: 52.01%). Type of data set: functional. Particulars: read-out: Activity. The method in brief:
as §1

Data set [7] relates to PC-12. Briefly: Inhibition of H2O2-induced reactive oxygen species production in rat PC-12 cells assessed as decrease in ROS accumulation at 12.5 to 50 uM measured after pretreated for 24 hrs followed by H2O2 challenge and measured after 24 hrs by DCFH-DA probe based flow cytometry. Type of data set: functional, cell-based. Particulars: dose 12.5-50 µM, time 48.0 hrs. A digest of the protocol:
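PC12 cells seeded 1 × 10⁴/well, pretreated 24 h with 12.5–100 µM compound, then 300 µM H2O2 for 24 h. Rinsed, loaded with DCFH-DA (1:1000 in serum-free medium) 15 min at room temperature in the dark, washed; fluorescence read by microscopy, plate reader ([…]) and flow cytometry; three independent experiments.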

Data set [8] concerns Mus musculus. Briefly: Neuroprotective activity against lesioned C57BL/6 mouse model of Parkinson's disease assessed as increase in number of TH positive cells at 50 to 100 mg/kg , po administered for 2 week before MPTP stimulation by Immuno histochemistry assays. It counts as functional. Conditions: dose 50-100 mg/kg, time 2 weeks. The method in brief:
as §2

For data set [9], the system named is PC-12. Briefly: Neuroprotective activity against H2O2-induced cytotoxicity in rat PC-12 cells assessed as cell viability at 12.5 uM pretreated for 24 hrs followed by H2O2 challenge and measured after 24 hrs by MTT assay (reference value: 52.81 +/- 6%). It counts as functional. Particulars: time 48 hrs, read-out: Activity. For orientation: Formazan colour is commonly taken as a measure of viable cells.

Data set [10] has as its system PC-12. Put plainly: Cytotoxicity against rat PC-12 cells assessed as increase LDH content in presence of H2O2 incubated at 50 to 100 uM for 24 hrs by Lactate dehydrogenase assay. Type of data set: cell-based. Particulars: pc-12, 24 h, dose 50-100 µM. A digest of the protocol:
(§3)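 PC12 cells seeded 1 × 10⁴/well for 24 h, pretreated with compound at several concentrations (12.5–100 µM range), then challenged with H2O2; LDH released into medium quantified as membrane-damage marker. Mean ± SD, three independent experiments.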

In data set [11] the test system is PC-12. Put plainly: Upregulation of NQO1 expression in rat PC-12 cell incubated for 24 hrs by Western blot analysis. It counts as functional. A digest of the protocol: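 PC12 cells treated with compound for 24 h; lysates resolved by SDS-PAGE, transferred to PVDF and probed for HO-1 and NQO1; band intensities quantified densitometrically. Mean ± SD of three independent experiments.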
(In general: A western blot detects proteins with antibodies after separation by electrophoresis.)

In data set [12] the test system is PC-12. Put plainly: Inhibition of H202-induced apoptosis in rat PC-12 cells assessed as early apoptotic cells at 25 uM after 24 hrs by Annexin-V-FITC/PI-staining based flow cytometric analysis (reference value: 15.16%). It counts as functional. Details: scale not given: the % may be the effect or the level left. A digest of the protocol: as §1
Data set [13] concerns Mus musculus. Put plainly: Neuroprotective activity in lesioned C57BL/6 mouse model of Parkinson's disease assessed as assessed as reduction in climbing down time at 100 mg/kg, po administered for 2 week before MPTP stimulation by pole test. Conditions: C57BL/6, po, 336 h, time 2 weeks. Type of data set: functional. The method in brief: as §2
Data set [14] has as its system PC-12. Put plainly: Inhibition of H2O2-induced mitochondrial membrane potential loss in rat PC-12 cells pretreated for 24 hrs followed by H2O2 challenge and measured after 24 hrs by JC-1 staining based fluorescence microplate reader assay. Particulars: dose 12.5-50 µM, time 48.0 hrs.
The subject of data set [15] is Mus musculus. Briefly: Neuroprotective activity against lesioned C57BL/6 mouse model of Parkinson's disease assessed as increase in number of TH positive cells at 100 mg/kg , po administered for 2 week […] by Immuno histochemistry assays. Conditions: time 2 weeks.
Data set [16] relates to PC-12. Put plainly: Neuroprotective activity against H202-induced cell damage in rat PC-12 cells assessed as decrease in LDH content incubated at 12.5 to 25 uM for 24 hrs by Lactate dehydrogenase assay. Conditions: dose 12.5-25 µM. It counts as functional, cell-based. A digest of the protocol:
as §3

In data set [17] the test system is PC-12. Put plainly: Inhibition of H202-induced apoptosis in rat PC-12 cells assessed as necrotic cells at 100 uM after 24 hrs by Annexin-V-FITC/PI-staining based flow cytometric analysis (reference value: 0.33%). It counts as functional. Also on record: scale not given: the % may be the effect or the level left. The method in brief: as §1
Data set [18] has as its system PC-12. Put plainly: Inhibition of H202-induced apoptosis in rat PC-12 cells assessed as viable cells at 25 uM after 24 hrs by Annexin-V-FITC/PI-staining based flow cytometric analysis (reference value: 52.01%). Type of data set: functional. Particulars: read-out: Activity. The method in brief:
as §1

The test system of data set [19] is PC-12. Briefly: Cytoprotection activity against H2O2-induced rat PC12-shNrf2-2 cell assessed as cell viability at 12.5 to 100 uM pretreated for 24 hrs followed by H2O2 challenge and measured after 24 hrs by MTT assay. It counts as functional, cell-based. Conditions: dose 12.5-100 µM, time 48.0 hrs. The method in brief:
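PC12 lines made by lentiviral shRNA against rat Nrf2 (shNrf2-2) or scrambled control (shNT), selected with 0.5 mg/mL G418, knockdown confirmed by Western blot. Pretreated 24 h with 12.5, 25.0, 50.0 or 100 µM compound, then H2O2 for 24 h; viability by MTT; mean ± SD, three independent experiments.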

Consider `COc1ccccc1/C=C/C=C/C(=O)N1CCCCC1`, for which the Activity with PC-12 [1] is reported as 0.24%; with PC-12 [4] it was 29.28%; in the data set with Mus musculus [8] it was 30.7%; with PC-12 [10], “Toxic”; with PC-12 [12], 12.72%; in the data set with Mus musculus [15], 74%. Moreover, in the data set with PC-12 [17], the Activity came to 0.57%. The result in the data set with Mus musculus [2], in the data set with PC-12 [11] and in the data set on PC-12 [16] was Active. The values for the inhibition in vivo at 100 mg/kg in the data set with Mus musculus [3] and in the data set on Mus musculus [13] were 20.6% and 34.5%, respectively. Besides, the inhibition in vivo at 50 mg/kg in the data set on Mus musculus [5] turned out to be 38.1%. Moreover, in the data set on PC-12 [6], the viability at 50 µM was 74.8%. Moreover, the inhibition result in the data set on PC-12 [7] is “Active”. For the same molecule, the viability at 12.5 µM in the data set with PC-12 [9] is 88.8%. In addition, the inhibition entry in the data set with PC-12 [14] was “Dose-dependent effect”. For the same molecule, the viability at 25 µM in the data set with PC-12 [18] worked out at 69%. The outcome with PC-12 [19] was inactive.

The values are drawn from ChEMBL document CHEMBL4765320, “Identification and optimization of piperine analogues as neuroprotective agents for the treatment of Parkinson's disease via the activation of Nrf2/keap1 pathway” (Eur J Med Chem, 2020).
